Data set [1] has as its system MDA-MB-231. Kind of data set: Inhibition of TGF-beta-induced Ets-1 expression in human MDA-MB-231 cells treated 12 hrs before TGF-beta challenge measured after 1 hr by Western blotting. A general note: Immunoblotting shows a protein as a band on a membrane.
Data set [2] relates to MDA-MB-231. Kind of data set: Inhibition of osteolytic bone metastases in human MDA-MB-231 cells xenografted in athymic nude mouse left cardiac ventricle assessed as reduction in lytic bone lesion area at 25 to 50 mg/kg, ip administered every other day for 3 weeks measured on day 16 relative to control. It counts as functional, Heart left ventricle. Conditions: dose mg/kg 25-50; route intraperitoneal. The method in brief:
(§1)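 Four-week female athymic nude mice inoculated with 1 × 10^5 MDA-MB-231 cells in 0.1 mL PBS into the left cardiac ventricle. Dosed ip at 25 or 50 mg/kg or vehicle every other day from day 1 for 21 days, n = 11/group. Lytic lesion area quantified on radiographs on days 12, 16 and 21. Two-way ANOVA with Bonferroni.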
(In general: Xenograft models place foreign cells or tissue in a host animal.)

Data set [3] has as its system MDA-MB-231. Briefly: Inhibition of osteolytic bone metastases in human MDA-MB-231 cells xenografted in athymic nude mouse left cardiac ventricle assessed as reduction of bone-tumor interface at 25 mg/kg, ip administered every other day for 3 weeks. It counts as functional. The settings on record: MDA-MB-231, Heart left ventricle, 504 h, route intraperitoneal. The method in brief:
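Intracardiac MDA-MB-231 model in nude mice, dosed ip every other day for 21 days. Mid-sagittal tibia and femur sections TRAP-stained. TRAP+ multinucleated (>3 nuclei) cells counted at 40x along the tumor-bone interface. Expressed as osteoclasts per mm of interface.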

In data set [4] the test system is MDA-MB-231. Briefly: Inhibition of osteolytic bone metastases in human MDA-MB-231 cells xenografted in athymic nude mouse left cardiac ventricle assessed as reduction of bone lysis at 25 to 50 mg/kg, ip administered every other day for 3 weeks measured on day 21. In kind it is functional, Heart left ventricle. Conditions: dose mg/kg 25-50; route intraperitoneal. The method in brief: as §1

In data set [5] the target is MAP kinase p38 (Homo sapiens) (UniProt O15264+Q15759+Q16539+P53778). Briefly: Inhibition of TGF-beta-induced p38 phosphorylation in human MDA-MB-231 cells treated 12 hrs before TGF-beta challenge measured after 1 hr by Western blotting. It counts as cell-based. The method in brief:
(§2)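 Subconfluent MDA-MB-231 pre-treated 12 h with compound (80 μM), then TGF-β (5 ng/mL) for 1 h. RIPA whole-cell lysates (18 μg) run on SDS-PAGE and transferred to PVDF. Probed with rabbit anti-phospho-Smad2, phospho-Smad3, phospho-p38 or Ets-1 (1:1000, overnight, 4 °C). β-actin used as loading control. Chemiluminescent detection; three independent experiments.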

Data set [6] concerns Mus musculus. Briefly: Toxicity in human MDA-MB-231 cells xenografted athymic nude mouse left cardiac ventricle assessed as effect on hematocrit at 50 mg/kg, ip administered every other day for 3 weeks (reference value: 30.2 +/- 1.5%). It counts as organism-based, Heart. On the set-up: dose 50 mg/kg, route intraperitoneal. Conditions: in vivo, 504 h.
The subject of data set [7] is Mus musculus. Briefly: Toxicity in human MDA-MB-231 cells xenografted athymic nude mouse left cardiac ventricle assessed as effect on liver weight at 25 mg/kg, ip administered every other day for 3 weeks (reference value: 1 +/- 0.10 gram). In kind it is organism-based, Heart. Set-up: dose 25 mg/kg, route intraperitoneal. The settings on record: in vivo, 504 h.
Data set [8] deals with MDA-MB-231. Briefly: Inhibition of osteolytic bone metastases in human MDA-MB-231 cells xenografted in athymic nude mouse left cardiac ventricle assessed as improvement in host survival at 25 to 50 mg/kg, ip administered every other day for 3 weeks measured on day 16 relative to vehicle-treated control. It counts as functional, organism-based. Conditions: Heart left ventricle. A digest of the protocol: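 Intracardiac MDA-MB-231 nude mice (n = 11/group) dosed ip every other day for 3 weeks. Survival shown by Kaplan–Meier and analyzed by logrank test with post-hoc logrank test for trend.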

Data set [9] addresses Mothers against decapentaplegic homolog 3 (Homo sapiens) (UniProt P84022). Briefly: Inhibition of TGF-beta-induced Smad3 phosphorylation in human MDA-MB-231 cells treated 12 hrs before TGF-beta challenge measured after 1 hr by Western blotting. It counts as cell-based. The method in brief: as §2
The test system of data set [10] is Mus musculus. Kind of data set: Toxicity in human MDA-MB-231 cells xenografted athymic nude mouse left cardiac ventricle assessed as effect on spleen weight at 50 mg/kg, ip administered every other day for 3 weeks (reference value: 0.134 +/- 0.02 gram). It counts as organism-based. Set-up: dose 50 mg/kg, route intraperitoneal. Conditions: in vivo, 504 h.
Data set [11] concerns Mus musculus. Kind of data set: Toxicity in human MDA-MB-231 cells xenografted athymic nude mouse left cardiac ventricle assessed as effect on liver weight at 50 mg/kg, ip administered every other day for 3 weeks (reference value: 1 +/- 0.10 gram). On the set-up: dose 50 mg/kg, route intraperitoneal. Conditions: in vivo, 504 h. In kind it is organism-based, Heart.
The subject of data set [12] is Mus musculus. Kind of data set: Toxicity in human MDA-MB-231 cells xenografted athymic nude mouse left cardiac ventricle assessed as effect on spleen weight at 25 mg/kg, ip administered every other day for 3 weeks (reference value: 0.134 +/- 0.02 gram). It counts as organism-based. On the set-up: dose 25 mg/kg, route intraperitoneal. The settings on record: in vivo, 504 h.

Data set [13] concerns Mus musculus. Briefly: Toxicity in human MDA-MB-231 cells xenografted athymic nude mouse left cardiac ventricle assessed as effect on alanine aminotransferase at 25 mg/kg, ip administered every other day for 3 weeks (reference value: 7.04 +/- 2.2 U/L). It counts as organism-based, Heart. On the set-up: dose 25 mg/kg, route intraperitoneal. The settings on record: in vivo, 504 h.

The test system of data set [14] is MDA-MB-231. Briefly: Cytotoxicity against human MDA-MB-231 cells assessed as cell viability by MTT assay. In kind it is cell-based. A digest of the protocol:
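MDA-MB-231 plated at 5 × 10^4 cells/cm2 and held overnight in DMEM with 10% FBS at 37°C and 5% CO2. Pre-incubated 4 h with compound in 2% FBS DMEM, then medium refreshed with TGF-β1 (5 ng/mL) for 24 h. Cell number read by MTT reduction.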

The test system of data set [15] is Mus musculus. Kind of data set: Toxicity in human MDA-MB-231 cells xenografted athymic nude mouse left cardiac ventricle assessed as effect on platelets at 50 mg/kg, ip administered every other day for 3 weeks (reference value: 513 +/- 54 K/uL). The settings on record: in vivo, 504 h. In kind it is organism-based, Heart. On the set-up: dose 50 mg/kg, route intraperitoneal.

Data set [16] relates to Mus musculus. Kind of data set: Toxicity in human MDA-MB-231 cells xenografted athymic nude mouse left cardiac ventricle assessed as effect on white blood cells at 25 mg/kg, ip administered every other day for 3 weeks (reference value: 5.84 +/- 1.3 K/uL). Conditions: in vivo, 504 h.
The subject of data set [17] is Mus musculus. Kind of data set: Toxicity in human MDA-MB-231 cells xenografted athymic nude mouse left cardiac ventricle assessed as effect on platelets at 25 mg/kg, ip administered every other day for 3 weeks (reference value: 513 +/- 54 K/uL). It counts as organism-based, Heart. On the set-up: dose 25 mg/kg, route intraperitoneal. The settings on record: in vivo, 504 h.

The subject of data set [18] is MDA-MB-231. Kind of data set: Inhibition of TGF-beta-induced PTHrP secretion in human MDA-MB-231 cells treated 4 hrs before TGF-beta challenge measured after 24 hrs by radioimmunoassay. It counts as functional, cell-based. Conditions: for minimal effective concentration: read-out: MEC. A digest of the protocol: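 MDA-MB-231 plated at 5 × 10^4 cells/cm2 and held overnight in DMEM with 10% FBS. Pre-treated 4 h with compound (0.1–100 μM in methods; 0.1–300 μM in legend) in 2% FBS, then recombinant human TGF-β1 (5 ng/mL) or medium alone for 24 h. PTHrP measured in conditioned media by radioimmunoassay, n = 4 wells/group. IC50 from four-parameter logistic fit.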

Data set [19] concerns Mus musculus. Kind of data set: Effect on orthotopic tumor mass in human MDA-MB-231 cells xenografted athymic nude mouse mammary fat pad at 25 to 50 mg/kg, ip administered every other day for 3 weeks.
For data set [20], the system named is Mus musculus. Briefly: Toxicity in human MDA-MB-231 cells xenografted athymic nude mouse left cardiac ventricle assessed as effect on bone-forming osteoblast cell at 25 to 50 mg/kg, ip administered every other day for 3 weeks. In kind it is organism-based, Heart. On the set-up: dose 25-50 mg/kg, route intraperitoneal. Conditions: in vivo, 504 h.
For data set [21], the target named is Mothers against decapentaplegic homolog 2 (Homo sapiens) (UniProt Q15796). Kind of data set: Inhibition of TGF-beta-induced Smad2 phosphorylation in human MDA-MB-231 cells treated 12 hrs before TGF-beta challenge measured after 1 hr by Western blotting. In kind it is cell-based. A digest of the protocol:
as §2

Active and inactive are the calls of the source. No cut-off for these calls is given here. A value given as a limit tells only on which side of the number the result lay.

Chain of Mothers against decapentaplegic homolog 2 (Homo sapiens) (Q15796 whole entry): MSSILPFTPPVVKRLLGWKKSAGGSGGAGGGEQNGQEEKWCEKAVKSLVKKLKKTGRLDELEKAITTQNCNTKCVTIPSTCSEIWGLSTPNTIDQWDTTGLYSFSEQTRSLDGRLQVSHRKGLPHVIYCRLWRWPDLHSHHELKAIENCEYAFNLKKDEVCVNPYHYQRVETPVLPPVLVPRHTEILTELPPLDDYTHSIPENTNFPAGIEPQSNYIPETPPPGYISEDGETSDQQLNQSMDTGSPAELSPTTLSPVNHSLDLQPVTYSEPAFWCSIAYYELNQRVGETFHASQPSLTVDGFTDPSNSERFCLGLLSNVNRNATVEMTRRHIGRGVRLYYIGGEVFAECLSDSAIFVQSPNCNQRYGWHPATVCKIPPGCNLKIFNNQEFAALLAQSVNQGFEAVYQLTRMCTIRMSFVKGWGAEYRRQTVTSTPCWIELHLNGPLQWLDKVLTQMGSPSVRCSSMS
Chain of Mothers against decapentaplegic homolog 3 (Homo sapiens) (P84022 2-425 limits assumed): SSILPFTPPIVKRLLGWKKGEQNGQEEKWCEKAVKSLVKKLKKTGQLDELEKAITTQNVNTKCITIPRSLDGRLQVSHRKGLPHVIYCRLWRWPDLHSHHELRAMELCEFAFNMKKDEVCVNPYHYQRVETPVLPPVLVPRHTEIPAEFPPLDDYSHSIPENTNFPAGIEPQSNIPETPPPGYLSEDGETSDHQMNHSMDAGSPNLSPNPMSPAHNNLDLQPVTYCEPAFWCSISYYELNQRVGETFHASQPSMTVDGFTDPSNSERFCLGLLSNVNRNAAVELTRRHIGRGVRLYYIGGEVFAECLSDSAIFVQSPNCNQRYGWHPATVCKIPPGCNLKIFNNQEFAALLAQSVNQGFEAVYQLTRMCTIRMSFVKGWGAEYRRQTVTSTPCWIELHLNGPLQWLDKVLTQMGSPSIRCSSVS

As for `O=C(/C=C/c1ccc(O)cc1)CC(=O)/C=C/c1ccc(O)cc1` [BISDEMETHOXYCURCUMIN], the inhibition entry (in the data set on MDA-MB-231 [1]; in [9]; in [21]) was “Active” each time. Moreover, the entries for the “inhibition (INH)” value in the data set on MDA-MB-231 [2] and in the data set on MDA-MB-231 [4] were 51% and >50%, respectively. Moreover, the inhibition in vivo (in general, the percentage by which the read-out fell short of the control) at 25 mg/kg in the data set on MDA-MB-231 [3] is 53%. The inhibition entry in data set [5] is “inactive”. The Activity came to 31.1% in the data set with Mus musculus [6]; 0.987 g in the data set on Mus musculus [7]; 0.139 g in the data set with Mus musculus [10]; 1.1 g in the data set with Mus musculus [11]; 0.129 g in the data set with Mus musculus [12]; 7.13 U/L in the data set with Mus musculus [13]. Also, the Activity with Mus musculus [15] is given as 589 K/uL; in the data set on Mus musculus [16], 4.69 K/uL; in the data set with Mus musculus [17], 485 K/uL; in the data set on Mus musculus [20], “Non-toxic”. The result in the data set on MDA-MB-231 [8] was Active. Further, the MTC in the data set on MDA-MB-231 [14] was 82 µM. In addition, the IC50 – broadly, the concentration at which inhibition is half-maximal – in the data set with MDA-MB-231 [18] came out at 24 µM. Further, in the data set with MDA-MB-231 [18], the inhibition entry was “Dose-dependent effect”. In addition, the minimal effective concentration in the data set on MDA-MB-231 [18] came out at 13 µM. Further, in the data set on Mus musculus [19], the result was inactive.

As for `COc1cc(/C=C/C(=O)CC(=O)/C=C/c2ccc(O)c(OC)c2)ccc1O` [CURCUMIN], the inhibition entry (in the data set on MDA-MB-231 [1]; in data set [9]; in data set [21]) was “Active” each time. For the same molecule, the “inhibition (INH)” value is given as 51% with MDA-MB-231 [2] and >50% in the data set with MDA-MB-231 [4]. For the same molecule, in the data set with MDA-MB-231 [3], the inhibition in vivo at 25 mg/kg came out at 53%. In [5], the inhibition result was “inactive”. Moreover, the Activity was 31.1% in the data set on Mus musculus [6]; 0.987 g in the data set with Mus musculus [7]; 0.139 g in the data set on Mus musculus [10]; 1.1 g in the data set on Mus musculus [11]; 0.129 g in the data set on Mus musculus [12]; 7.13 U/L with Mus musculus [13]. In addition, the Activity in the data set with Mus musculus [15] is 589 K/uL; in the data set with Mus musculus [16], 4.69 K/uL; with Mus musculus [17], 485 K/uL; in the data set with Mus musculus [20], “Non-toxic”. Besides, the result with MDA-MB-231 [8] was Active. For the same molecule, the MTC in the data set on MDA-MB-231 [14] came out at 82 µM. The same molecule came in with an IC50 in the data set on MDA-MB-231 [18] of 24 µM. The inhibition result in the data set with MDA-MB-231 [18] is “Dose-dependent effect”. Moreover, the minimal effective concentration in the data set with MDA-MB-231 [18] stood at 13 µM. For the same molecule, the result in the data set on Mus musculus [19] was inactive.

In the case of `COc1cc(/C=C/C(O)=C/C(=O)/C=C/c2ccc(O)cc2)ccc1O` [DEMETHOXYCURCUMIN], the inhibition result (in the data set with MDA-MB-231 [1]; in data set [9]; in data set [21]) was “Active” throughout. In addition, the results for the “inhibition (INH)” value in the data set on MDA-MB-231 [2] and with MDA-MB-231 [4] were 51% and >50%, respectively. For the same molecule, the inhibition in vivo at 25 mg/kg in the data set on MDA-MB-231 [3] is 53%. The inhibition result in data set [5] is “inactive”. The Activity is given as 31.1% in the data set on Mus musculus [6]; 0.987 g in the data set on Mus musculus [7]; 0.139 g with Mus musculus [10]; 1.1 g in the data set on Mus musculus [11]; 0.129 g with Mus musculus [12]; 7.13 U/L with Mus musculus [13]. Besides, the Activity in the data set on Mus musculus [15] is listed as 589 K/uL; in the data set with Mus musculus [16] it was 4.69 K/uL; in the data set with Mus musculus [17] it was 485 K/uL; in the data set with Mus musculus [20] it was “Non-toxic”. The result in the data set with MDA-MB-231 [8] was Active. The MTC in the data set on MDA-MB-231 [14] turned out to be 82 µM. The molecule further gave a 50% inhibitory concentration (IC50) with MDA-MB-231 [18] of 24 µM. Also, the inhibition result with MDA-MB-231 [18] is “Dose-dependent effect”. Also, the minimal effective concentration with MDA-MB-231 [18] was 13 µM. In the data set with Mus musculus [19], the result was inactive.

These data come from ChEMBL document CHEMBL2396536, “Curcuminoids block TGF-β signaling in human breast cancer cells and limit osteolysis in a murine model of breast cancer bone metastasis” (J Nat Prod, 2013).
